Assay results from article PMC7332640 (Acta Pharmaceutica Sinica. B, 2019).

Assays:
[1] = In vitro phosphorylation of compounds in human whole blood; format: in vitro ADME; conditions: for Vmax (phosphorylation): 37 °C, 60 min, 1–100 μmol/L; for Km: read-out: Km (phosphorylation), 37 °C, 60 min, 1–100 μmol/L
How it was run: (§1)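 Test compound was spiked directly into fresh whole blood at eight levels from 1 to 100 and incubated at 37 °C for 60 min. Reactions were quenched with ice-cold acetonitrile, vortexed and centrifuged. The supernatant was analysed by LC-MS/MS for phosphate formation. Km and Vmax were obtained by nonlinear fitting to the Michaelis–Menten equation.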

[2] = In vitro phosphorylation of compounds in rat whole blood; format: in vitro ADME; conditions: for Vmax (phosphorylation): 37 °C, 60 min, 1–100 μmol/L; for Km: read-out: Km (phosphorylation), 37 °C, 60 min, 1–100 μmol/L
How it was run: as §1

[3] = format: in vivo; conditions: Sprague–Dawley rats, oral 3 mg/kg
How it was run: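 Male Sprague–Dawley rats, three per group, were fasted 12 h, dosed orally at 3 mg/kg in 0.5% hydroxypropyl methylcellulose, and fed 4 h postdose. Heparinized orbital blood was taken from 0.08 to 48 h, including 6 h, and protein-precipitated with acetonitrile. Parent and phosphorylated drug were quantified by positive-ESI MRM LC-MS/MS on a C18 column with a formic acid water/methanol gradient.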

## CCCCCCCCc1ccc(CC[C@@](C)(N)CO)cc1.Cl [Compound 21, (R)-2-Amino-2-methyl-4-(4-octylphenyl)butan-1-ol hydrochloride]
[1]
  CLint (phosphorylation): 0.295 µL/min
  Vmax (phosphorylation): 3.36 ± 0.62 pmol/min
  Km: 11.4 ± 1.9 µM
[2]
  CLint (phosphorylation): 1.545 µL/min
  Vmax (phosphorylation): 221 ± 36.8 pmol/min
  Km: 143 ± 25.4 µM
[3]
  phosphorylation level at 6 h after dosing: 95%

## CCCCCCCCc1ccc(CC[C@@H](N)CO)cc1.Cl [Compound 22, (R)-2-Amino-4-(4-octylphenyl)butan-1-ol hydrochloride]
[1]
  CLint (phosphorylation): 0.021 µL/min
  Vmax (phosphorylation): 1.24 ± 0.31 pmol/min
  Km: 58.2 ± 10.6 µM
[2]
  CLint (phosphorylation): 3.121 µL/min
  Vmax (phosphorylation): 28.4 ± 4.5 pmol/min
  Km: 9.1 ± 1.8 µM
[3]
  phosphorylation level at 6 h after dosing: 69%

## CCc1nc(-c2ccc(-c3ccc(CC[C@@](C)(N)CO)cc3)cc2)co1.Cl [Compound 23, (R)-2-Amino-4-(4′-(2-ethyloxazol-4-yl)-[1,1′-biphenyl]-4-yl)-2-methylbutan-1-ol hydrochloride]
[1]
  CLint (phosphorylation): 0.012 µL/min
  Vmax (phosphorylation): 0.87 ± 0.09 pmol/min
  Km: 65.5 ± 8.3 µM
[2]
  CLint (phosphorylation): 0.505 µL/min
  Vmax (phosphorylation): 65.2 ± 8.2 pmol/min
  Km: 129 ± 15.6 µM
[3]
  phosphorylation level at 6 h after dosing: 94%

## CCc1nc(-c2ccc(-c3ccc(CC[C@@H](N)CO)cc3)cc2)co1.Cl [Compound 24, (R)-2-Amino-4-(4′-(2-ethyloxazol-4-yl)-[1,1′-biphenyl]-4-yl)butan-1-ol hydrochloride]
[1]
  CLint (phosphorylation): 0.006 µL/min
  Vmax (phosphorylation): 0.24 ± 0.05 pmol/min
  Km: 40.2 ± 7.3 µM
[2]
  CLint (phosphorylation): 0.015 µL/min
  Vmax (phosphorylation): 1.9 ± 0.3 pmol/min
  Km: 128 ± 23.4 µM
[3]
  phosphorylation level at 6 h after dosing: 89%

## CCCCCCCCc1ccc(CCC(N)(CO)CO)cc1 [FTY720, fingolimod, reference compound]
[1]
  CLint (phosphorylation): 0.013 µL/min
  Vmax (phosphorylation): 0.33 ± 0.05 pmol/min
  Km: 25.7 ± 4.2 µM
[2]
  CLint (phosphorylation): 0.930 µL/min
  Vmax (phosphorylation): 63.4 ± 10.2 pmol/min
  Km: 68.2 ± 11.2 µM
[3]
  phosphorylation level at 6 h after dosing: 80%
